# Activity calls are given as the source filed them. The rule behind the calls is not given here.
# Assays:
# B-ALL [1] = test: Antiproliferative activity against mouse B-ALL cells harboring Bax/Bak double knockout mutant assessed as reduction in cell viability at 0.1 to 250 uM by CellTiter-Glo assay; assay type: functional, cell-based
# Procedure, shortened: (§1)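 CellTiter-Glo luminescent viability readout. Cells kept at 37 °C under 5% CO2. HMEC primary cells grown in basal medium with growth kit; leukemia lines and murine BCR-ABL (WT, Bax/Bak DKO) cultured per earlier description. Positive controls: staurosporine 25 μM, gambogic acid 10 μM, a toxic quinoline. At least two biological replicates in technical triplicate; luminescence normalized to untreated controls; EC50 computed.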
# Raji = test: Antiproliferative activity against human Raji cells assessed as reduction in cell viability at 0.1 to 250 uM by CellTiter-Glo assay; assay type: functional, cell-based; procedure, shortened: as §1
# MCF7 [2] = test: Antiproliferative activity against human MCF7 cells assessed as reduction in cell viability at 0.1 to 250 uM by CellTiter-Glo assay; assay type: functional, cell-based; procedure, shortened: as §1
# HepG2 = test: Antiproliferative activity against human HepG2 cells assessed as reduction in cell viability at 0.1 to 250 uM by CellTiter-Glo assay; assay type: functional, cell-based; procedure, shortened: as §1
# PBMC = test: Cytotoxicity against human PBMC cells assessed as reduction in cell viability at 0.1 to 250 uM by CellTiter-Glo assay; assay type: cell-based; procedure, shortened: as §1
# HMEC [3] = test: Cytotoxicity against human HMEC cells assessed as cell detachment; assay type: cell-based
# MCF7 [4] = test: Upregulation of Trx expression in human MCF7 at 10 uM after 3 to 6 hrs by Western blot analysis; assay type: functional, cell-based
# Procedure, shortened: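 Western blot of KOPN-8 or MCF-7 lysates, 30 μg protein per lane on 4–12% Bis-Tris SDS-PAGE and transferred to nitrocellulose. Blots were probed with an oxidative stress defense antibody cocktail (catalase, SOD1, Trx, smooth muscle actin) and tubulin, and detected with IR-dye secondaries on a LI-COR Odyssey.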
# [5] = Half life in human plasma; assay type: ADME, cell-free
# B-ALL [6] = test: Antiproliferative activity against mouse B-ALL cells harboring Bax/Bak double knockout mutant assessed as reduction in cell viability at 1 to 10 uM by CellTiter-Glo assay; assay type: functional, cell-based; procedure, shortened: as §1
# U2OS [7] = test: Antiproliferative activity against human U2OS assessed as reduction in cell viability at >10 uM by CellTiter-Glo assay; assay type: functional, cell-based; procedure, shortened: as §1
# KOPN-8 [8] = test: Cell cycle arrest in human KOPN8 cells assessed as increase in accumulation at G2/M phase at 10 uM incubated for 24 hrs by propidium iodide staining based flow cytometric analysis relative to control; assay type: functional
# Procedure, shortened: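 KOPN-8 plated at 1.00 × 10^6 cells/plate, held 12 h at 37 °C, treated 24 h at 10 μM; DMSO vehicle and 2 μM staurosporine as controls. Cells fixed in cold methanol, RNase-treated, stained with PI (50 μg/mL); cell-cycle distribution by flow cytometry.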
# KOPN-8 [9] = test: Induction of apoptosis in human KOPN8 cells at 10 uM by Annexin V-FITC and propidium iodide staining based flow cytometry; assay type: functional, cell-based; details: TDE = time-dependent effect
# Procedure, shortened: (§2)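 KOPN-8 cells were plated at 1.00 × 10^6 per plate and held 12 h at 37 °C, then treated 24 h; positive control 2 μM staurosporine, vehicle DMSO. Cells were stained with Annexin V-FITC and PI and analysed by flow cytometry (FACSCalibur). Profiles are representative of three independent biological replicates.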
# KOPN-8 [10] = test: Induction of apoptosis in human KOPN8 cells assessed as increase in caspase 3/7 activity incubated for 24 hrs by caspase3/7 reagent based ApoTox-Glo triplex assay; assay type: functional, cell-based
# Procedure, shortened: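 ApoTox-Glo Triplex assay in KOPN-8 or U2OS cells. Cells were incubated 12 h at 37 °C, then treated 24 h across 100–0.15 μM. Viability (GF-AFC, 400Ex/505Em) and cytotoxicity (bis-AAF-R110, 485Ex/520Em) were read after 30 min at 37 °C. Caspase-Glo 3/7 luminescence was then read after 0.5 h at room temperature. Values are mean ± SEM of three independent experiments.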
# KOPN-8 [11] = test: Induction of apoptosis in human KOPN8 cells assessed as increase in cleaved PARP 1 level at 1 to 100 uM after 24 hrs by Western blot analysis; assay type: functional, cell-based
# Procedure, shortened: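 Western blot of KOPN-8 and MCF-7 lysates made in RIPA-type buffer (Tris pH 7.5, Triton X-100, deoxycholate, SDS) with protease and phosphatase inhibitors. 30 μg protein per lane was run on 4–12% Bis-Tris SDS-PAGE and transferred to nitrocellulose. Blots were probed for cleaved caspase-7 and PARP-1 and detected with IR-dye secondaries. Menadione served as positive control: 10 μM in KOPN-8, 30 μM in MCF-7. Blots are representative of three independent experiments.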
# B-ALL [12] = test: Cytotoxicity against BCR-ABL p185-positive mouse B-ALL cells overexpressing human MCL-1 assessed as inhibition of cell viability after 24 hrs by AnnexinV-FITC/propidium iodide staining based flow cytometric analysis; assay type: functional
# HMEC [13] = test: Induction of ROS generation in human HMEC cells at 30 uM incubated for 1 hr by CellROX green reagent based fluorescence assay; assay type: cell-based
# Procedure, shortened: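 CellROX green ROS assay: cells exposed 1 h at 37 °C (30 μM) with DMSO 0.5% (v/v) negative control, menadione 10 μM positive control, ± NAC (100 μM per figure legend). CellROX green added at 5 μM final, 30 min more; washed, fixed in 4% paraformaldehyde 15 min, fluorescence read at 485 ex/535 em. Mean and SD of at least three experiments; two-way ANOVA.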
# MDA-MB-231 = test: Induction of ROS colocalization in mitochondria of human MDA-MB-231 cells at 30 uM incubated for 1 hr in presence of NAC by CellROX green reagent/mitotracker deep red staining based confocal microscopic method; assay type: functional, cell-based
# Procedure, shortened: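 MDA-MB-231 plated at 4 × 10^4/well in phenol-red-free medium, 12 h at 37 °C; for rescue, NAC 100 μM pretreatment 0.5 h. Compound 30 μM or DMSO for 1 h, then CellROX green 5 μM final, MitoTracker Deep Red 250 nM, Hoechst 33342 500 nM (0.5 h before imaging). Washed twice, live spinning-disk confocal at 63×; two independent experiments.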
# [14] = Stability in CH3CN assessed as micheal adduct formation by measuring intact compound incubated for 16 hrs in presence of NAC by LC-MS analysis; assay type: physicochemical
# [15] = Stability in CH3CN assessed as micheal adduct formation by measuring intact compound incubated for 16 hrs in presence of NAC by NMR analysis; assay type: physicochemical
# [16] = Stability in DMSO assessed as micheal adduct formation by measuring intact compound incubated for 16 hrs in presence of glutathione by LC-MS analysis; assay type: physicochemical
# U2OS [17] = test: Ratio of concentration required for induction of apoptosis in human U2OS cells to concentration required for induction of mito-phagy in human U2OS cells transfected with mKeima-Red-Mito-7; assay type: functional
# BJ = test: Cytotoxicity against human BJ cells assessed as cell viability at >100 uM by CellTiter-Glo assay; assay type: cell-based; procedure, shortened: as §1
# KOPN-8 [18] = test: Induction of apoptosis in human KOPN8 cells assessed as early apoptotic cells at 10 uM after 24 hrs by Annexin V-FITC and propidium iodide staining based flow cytometry; assay type: functional, cell-based; procedure, shortened: as §2
compound,measurement,setting,value
CC1=C2CC(C)(C)/C=C/C(=O)/C(C)=C\C3=C[C@H](C)C[C@]3(O2)C1=O [JATROPHONE],inhibition,B-ALL [1],Active
same,inhibition,Raji,Active
same,inhibition,MCF7 [2],Active
same,inhibition,HepG2,Active
same,Activity,PBMC,Toxic
same,Activity,HMEC [3],Toxic
same,Activity,MCF7 [4],inactive
CC(=O)O[C@H]1/C2=C/[C@@H](C)C(=O)C[C@H]3[C@@H](/C=C(\C)C(=O)[C@H]2C[C@H]1C)C3(C)C,half-life,[5],19.5 h
same,inhibition,B-ALL [6],Active
same,inhibition,U2OS [7],Active
same,Activity,KOPN-8 [8],10%
same,Activity,KOPN-8 [9],Tde
same,Activity,KOPN-8 [10],Dose-dependent effect
same,Activity,KOPN-8 [11],Active
same,IC50,B-ALL [12],3.31 µM
same,Activity,HMEC [13],Toxic
same,Activity,MDA-MB-231,inactive
same,Stability,[14],Stable
same,Stability,[15],Stable
same,Stability,[16],Stable
same,Ratio,U2OS [17],5
same,Activity,BJ,Non-Toxic
same,Activity,KOPN-8 [18],inactive
